The subject of the data set is MS2 coat protein. As to the kind of experiment: apparent Kd, MS2 coat protein; higher = weaker binding; RNA-MaP array; FMN 200 µM where present. In outline: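 Designs were transcribed by stalled E. coli RNA polymerase on Illumina sequencing-chip clusters. They were titrated with SNAP-549-labelled MS2 coat protein from 0.7 or 1.5 nM, doubling to 3 µM, in 100 mM Tris-HCl pH 7.5, 80 mM KCl, 4 mM MgCl2, BSA, DTT, yeast tRNA and Tween-20, without and then with constant ligand. The apparent Kd is the median of filtered per-cluster fits after normalisation of green signal to red-channel RNA signal and control-cluster median Fmax.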

Setting [1] is: designed as: ON switch for flavin mononucleotide, no ligand.
Setting [2] is: ligand present: flavin mononucleotide, designed as: ON switch for flavin mononucleotide.
[3] abbreviates: designed as: OFF switch for flavin mononucleotide, no ligand.
[4] abbreviates: ligand present: flavin mononucleotide, designed as: OFF switch for flavin mononucleotide.

For the sequence “GUAUGAGCGAUAGGAUAUACUGGGAUUGAAUGGGUAGAAGGAUUUCUUGUGGGAAAGACAUGAGGAUCACCCAUGUCGCGGACC”, the “apparent Kd” value was determined as 255 nM under setting [1] and 165 nM under setting [2].
For “UAUACACAUGAGGAUCACCCAUGUGAGGAUAUGUACAACAACCCGACGGUGUUGUUGUACAGAAGGCACAAAUA”, the “apparent Kd” value was found to be 80.2 nM under setting [3] and 59.8 nM under setting [4].
In the case of “UUUGGGUGGCUGGAGGAUAUUCGAGUGGUUACAUGAGGAUCACCCAUGUGUCGCGCGGUACACGAGGAGAAGGCUGGCGGCCGUU”, the “apparent Kd” value by setting is: under setting [1], 50.8 nM; under setting [2], 22.4 nM.
In the case of “UCAUAACAUGAGGAUCACCCAUGUGAGGAUAUGAUACUAUGUACUUCGGUACAUAGUAUCAGAAGGCACAUACU”, the “apparent Kd” value under setting [3] was 85 nM and the “apparent Kd” value under setting [4] was 316 nM.
On to “UUUGUUGUUGUGAGGAUAUCGUAGUUAUUUUGUAACGAGAAGGCACAUGAGGAUCACCCAUGUUUUUUGAUGGU”, for which the “apparent Kd” value by setting is: under setting [3], 22.7 nM; under setting [4], 90 nM.
For “GUAGAGUAGUGAGGAUAUACGAGCUCGAUAGAGCGGCGAUCCAAUAAUACAUGAGGAUCACCCAUGUAGAAGGCACUUCUCUAC”, the “apparent Kd” value by setting is: under setting [3], 6.71 nM; under setting [4], 91 nM.
For “UUAUGUGGCGUAGGAUAUCAUUAGAUUUGUAAUUUAAUUGUAAUUUCCAUAUGAGAAGGACGUACACAUGAGGAUCACCCAUGU”, the “apparent Kd” value under setting [3] was 90.1 nM and the “apparent Kd” value under setting [4] came to 32.4 nM.
As for “GCGAGCGUACUUGCAACAUGAGGAUCACCCAUGUUAACUGGACAGGAUAUGGUACCGUUUCGGUACCAGAAGGGUUCACUCAUG”, the “apparent Kd” value was found to be 137 nM under setting [1] and 250 nM under setting [2].
Take “GUCAUGGUAACAGGAUAUCGUUGAUAAAAGUUAUACAUGAGGAUCACCCAUGUCCGCACUAAGGGCGAGAAGGGUUAUUAUCAC”: the “apparent Kd” value is, setting by setting: under setting [1], 501 nM; under setting [2], 382 nM.
Regarding “UCCGCGGACAUAGGAUAUACUGCGAAAUUUCUAGUAGAAGGGUGACCGCACGUGCGAACUGUACAUGAGGAUCACCCAUGUACU”, the “apparent Kd” value runs as follows: under setting [1], 21.4 nM; under setting [2], 23.1 nM.
Turning to “AAAAAACAUGAGGAUCACCCAUGUAAGGAUAUGCUAAAAAAAAAAAAAAAAAAAAAAUGCAGAAGGUACAAAAA”, the “apparent Kd” value is 63.6 nM under setting [3] and 78.2 nM under setting [4].
In the same order, the values of “AAAUAGCGAGGAUAUACAUGAGGAUCACCCAUGUGGACUGAUGUCGCAUGAUUCAGUGGUAGAAGGUGCUCAAA” are 90.4 nM and 127 nM.
Regarding “AUAAUGUGAGGAUAUACAUGAGGAUCACCCAUGUAAUUAAAUCGGAGAGCCACAUUUCGUAGAAGGUACAUUUA”, the “apparent Kd” value under setting [3] stood at 20.7 nM and the “apparent Kd” value under setting [4] stood at 22.6 nM.
Taken in the same sequence, the figures for “CGUGCGUAUGUGAGGAUAUGCUGGUCCUUGGAUCAGCAGAAGGCACAUGAGGAUCACCCAUGUGGUGUCGUACA” were 273 nM and 20.1 nM.
Turning to “CCGGAAACGGGUAGCCUGACAUGAGGAUCACCCAUGUGAACCGAGGAUAUGGAUCCUAAUUGGAUCCAGAAGGUGGAAGGCUAC”, the “apparent Kd” value stood at 381 nM under setting [1] and 167 nM under setting [2].
For “UUAUUAUGUGUAGGAUAUGCAUAUUAUUAUUAUGCAGAAGGACAUGAGGAUCACCCAUGUAUAUUAUUAAUAUAUAUUAUAUAU”, the “apparent Kd” value was 13.9 nM under setting [3] and 15.7 nM under setting [4].
For the sequence “UAUAUGUCAGGAUAUUAGUUGUGUUAGAAUUUAACUUCUGCUGAGAAGGGACAUGAGGAUCACCCAUGUUCCUC”, the “apparent Kd” value under setting [3] was 15.9 nM and the “apparent Kd” value under setting [4] stood at 21.2 nM.
“GUAAUUAUAUAGGAUAUCGAUUUUAUUAUUUAACGAGAAGGAUGAACAUGAGGAUCACCCAUGUGGUAUCAUGG”: the “apparent Kd” value is 164 nM under setting [3] and 177 nM under setting [4].
“UUUUAACAUGAGGAUCACCCAUGUGAGGAUAUCGAAAUUUAUAUUAAUAUUUUUAAUUCGAGAAGGCACAUUUU”: the “apparent Kd” value under setting [3] was 116 nM and the “apparent Kd” value under setting [4] was 118 nM.
As to “CGUCGAUACCAGAAGGACAUGAGGAUCACCCAUGUAGGAUAUGGGUGACCGGGAUAGUGGACACAGCGCCCGGGCACAUGCGAC”, the “apparent Kd” value reads like this: under setting [1], 13.6 nM; under setting [2], 8.19 nM.
Turning to “UUUUAACAUGAGGAUCACCCAUGUGAGGAUAUCGAAAUUUAUAUUUAUAUUAAUAUUACGAGAAGGCACAUUUU”, the “apparent Kd” value reads like this: under setting [3], 85.5 nM; under setting [4], 118 nM.
On to “GUAGAGUAGUGAGGAUAUACGAGAUCGAUAGAUCGGCGAUCCAUUAAUACAUGAGGAUCACCCAUGUAGAAGGCACUUCUCUAC”, for which the “apparent Kd” value is 6.31 nM under setting [3] and 76.7 nM under setting [4].
Turning to “AUCAGCUCGUCAGGAUAUACGUCACUGCGUCAGCAGUGUGGUAAGAUAACAUGAGGAUCACCCAUGUAGAAGGGACGAGCUGAU”, the “apparent Kd” value worked out at 7.29 nM under setting [3] and 13.1 nM under setting [4].
Regarding “GACACUAUGUUUGUCAGAUAGAGAGAGGAUAUGGCUCAUGUGACAUGAGGAUCACCCAUGUAUAAUCAGAAGGCUCGAGUACGA”, the “apparent Kd” value under setting [1] stood at 45.9 nM and the “apparent Kd” value under setting [2] was found to be 16.3 nM.
As for “GGACGUCUCAUUAACAUGAGGAUCACCCAUGUCGAUAGACAUGAGGAUAUGGAUCCUAAUUGGAUCCAGAAGGCAUGGACGUCC”, the “apparent Kd” value reads like this: under setting [1], 1040 nM; under setting [2], 67.6 nM.
On to “UUUUAACAUGAGGAUCACCCAUGUGAGGAUAUCGUUUUUUAUAUUAAUAUUAAUAAAACGAGAAGGCACAUUUU”, for which the “apparent Kd” value worked out at 137 nM under setting [3] and 150 nM under setting [4].
In the same order, the values of “AAGAAGUGAGGAUAUGCUGACAAUAUGAAGACUUGAGGUAUGCAGAAGGCACAUGAGGAUCACCCAUGUAAGAA” are 30 nM and 29.7 nM.
In the same order, the values of “UUUAACGUAGCAGGAUAUUGACGACUUGGGACAUGAGGAUCACCCAUGUUGCAAGAAGGGCUUAGUCAAGACACGAGCGGUGUU” are 6.54 nM and 8.15 nM.
Consider “UAAGUUGAGGAGAAGGGAGCACAUGAGGAUCACCCAUGUGGUUCUUUGUGCUCAGGAUAUCCAUGGAGCUCCGUCGAGUUCCAG”, for which the “apparent Kd” value turned out to be 56.7 nM under setting [3] and 16.6 nM under setting [4].
Consider “UUAUUAGCAGGAUAUAUCCAGGAUUACAUGAGGAUCACCCAUGUGACCGCUUGAAAUUCUAUAGAAGGGCUUUAUU”, for which the “apparent Kd” value was 33.2 nM under setting [3] and 36.4 nM under setting [4].
Regarding “UUAUUAAAUGUAGGAUAUGCAUAUUAUUAUUAUGCAGAAGGACAUGAGGAUCACCCAUGUAUAUUAUUAUUAUAUAUUAUAUAU”, the “apparent Kd” value was 32.5 nM under setting [3] and 71.3 nM under setting [4].
With “GCUGCAUAGGCAGGAUAUGCAAAAAACGAUGCAAAGCAUCGAAAAAAAACAUGAGGAUCACCCAUGUAGAAGGGCCUGUGCAGU”, the “apparent Kd” value turned out to be 22.6 nM under setting [3] and 20.8 nM under setting [4].
In the same order, the values of “UUUUUGUCAGGAUAUGAUUAGAUCUACUUCGGUAGAUCUAAUCAGAAGGGACAUGAGGAUCACCCAUGUAGUUU” are 36.5 nM and 141 nM.
For “UUCAGACAUGAGGAUCACCCAUGUGAGGAUAUGAUGCGAUCGUCGAAAGACGAUAGCAUCAGAAGGUACAAAUG”, the “apparent Kd” value by setting is: under setting [3], 63 nM; under setting [4], 66.6 nM.
As to “CCGGAAAUGCAGGAUAUCGUAUCGGAAACGAUACGAGAAGGGUAUACAUGAGGAUCACCCAUGUGUCCUACCGG”, the “apparent Kd” value worked out at 22.6 nM under setting [3] and 21.4 nM under setting [4].
As to “UUACUAUUACAGAAGGUUAAAUAAUAUAUAAAUGAAGGAUAUGUAACAUGAGGAUCACCCAUGUUUCACCCACAUGAGGAUCAU”, the “apparent Kd” value is, setting by setting: under setting [3], 9.63 nM; under setting [4], 9.57 nM.

What is called apparent Kd is a dissociation constant that holds for the conditions of the assay.

The record behind these values is the EternaBench riboswitch data.
